Values after ≈ are worked out from the molar mass of the structure shown.
Columns and labels:
Staphylococcus aureus = assay: Antimicrobial activity against Staphylococcus aureus after 24 hrs by broth dilution method; format: functional
In short: (§1)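 MIC by broth dilution in triplicate, reported as mean ± SD. Panel: bacteria S. aureus, S. pyogenes, E. coli; fungi C. neoformans, A. niger, A. flavus. Ciprofloxacin served as positive control for bacteria and nystatin for fungi. DMSO was the solvent and solvent control.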

Streptococcus pyogenes = assay: Antimicrobial activity against Streptococcus pyogenes after 24 hrs by broth dilution method; format: functional; in short: as §1
Escherichia coli = assay: Antimicrobial activity against Escherichia coli after 24 hrs by broth dilution method; format: functional; in short: as §1
Cryptococcus neoformans = assay: Antimicrobial activity against Cryptococcus neoformans after 72 hrs by broth dilution method; format: functional; in short: as §1
Aspergillus niger = assay: Antimicrobial activity against Aspergillus niger after 72 hrs by broth dilution method; format: functional; in short: as §1
Aspergillus flavus = assay: Antimicrobial activity against Aspergillus flavus after 72 hrs by broth dilution method; format: functional; in short: as §1
[1] = Antioxidant activity assessed as DPPH radical scavenging activity at 20 ug/ml after 20 mins by spectrophotometry relative to control; format: physicochemical
In short: (§2)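 Radical scavenging measured in vitro by DPPH and by hydroxyl radical scavenging assays. Each run in triplicate at five concentrations, reported as mean ± SD of three replicates.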

[2] = Antioxidant activity assessed as DPPH radical scavenging activity at 40 ug/ml after 20 mins by spectrophotometry relative to control; format: physicochemical; in short: as §2
[3] = Antioxidant activity assessed as DPPH radical scavenging activity at 60 ug/ml after 20 mins by spectrophotometry relative to control; format: physicochemical; in short: as §2
[4] = Antioxidant activity assessed as DPPH radical scavenging activity at 80 ug/ml after 20 mins by spectrophotometry relative to control; format: physicochemical; in short: as §2
[5] = Antioxidant activity assessed as DPPH radical scavenging activity at 100 ug/ml after 20 mins by spectrophotometry relative to control; format: physicochemical; in short: as §2
[6] = Antioxidant activity assessed as hydroxyl radical scavenging activity at 20 ug/ml after 60 mins relative to control; format: physicochemical; conditions: 1 h; in short: as §2
[7] = Antioxidant activity assessed as hydroxyl radical scavenging activity at 40 ug/ml after 60 mins relative to control; format: physicochemical; conditions: 1 h; in short: as §2
[8] = Antioxidant activity assessed as hydroxyl radical scavenging activity at 60 ug/ml after 60 mins relative to control; format: physicochemical; conditions: 1 h; in short: as §2
[9] = Antioxidant activity assessed as hydroxyl radical scavenging activity at 80 ug/ml after 60 mins relative to control; format: physicochemical; conditions: 1 h; in short: as §2
[10] = Antioxidant activity assessed as hydroxyl radical scavenging activity at 100 ug/ml after 60 mins relative to control; format: physicochemical; conditions: 1 h; in short: as §2

| Compound | MIC (Staphylococcus aureus) [µg/mL] | MIC (Streptococcus pyogenes) [µg/mL] | MIC (Escherichia coli) [µg/mL] | MIC (Cryptococcus neoformans) [µg/mL] | MIC (Aspergillus niger) [µg/mL] | MIC (Aspergillus flavus) [µg/mL] | Activity [1] [%] | Activity [2] [%] | Activity [3] [%] | Activity [4] [%] | Activity [5] [%] | Activity [6] [%] | Activity [7] [%] | Activity [8] [%] | Activity [9] [%] | Activity [10] [%] |
| --- | --- | --- | --- | --- | --- | --- | --- | --- | --- | --- | --- | --- | --- | --- | --- | --- |
| CCOC(=O)C1C(C(=O)c2cccs2)C1c1ccc(OC)cc1OC (configuration not stated) | 25 (≈ 69.4 µM) | 25 (≈ 69.4 µM) | 25 (≈ 69.4 µM) | 25 (≈ 69.4 µM) | 50 (≈ 139 µM) | 50 (≈ 139 µM) |  |  |  |  |  |  |  |  |  |  |
| CCOC(=O)[C@@H]1CC(=O)c2sccc2[C@H]1c1cc(OC)cc(OC)c1 | 12.5 (≈ 34.7 µM) | 25 (≈ 69.4 µM) | 12.5 (≈ 34.7 µM) | 12.5 (≈ 34.7 µM) | 25 (≈ 69.4 µM) | 25 (≈ 69.4 µM) | 18.56 | 19.97 | 24.76 | 27.43 | 31.54 | 16.76 | 20.65 | 29.65 | 36.32 | 41.5 |
| O=C1O[C@H]([C@@H](O)CO)C(O)=C1O [ASCORBIC ACID] |  |  |  |  |  |  | 15.08 | 16.87 | 21.98 | 24.25 | 28.65 |  |  |  |  |  |
| CCOC(=O)[C@@H]1CC(=O)c2sccc2[C@H]1c1ccc(OCC)cc1 | 75 (≈ 218 µM) | 50 (≈ 145 µM) | 50 (≈ 145 µM) | 25 (≈ 72.6 µM) | 75 (≈ 218 µM) | 100 (≈ 290 µM) | 17.08 | 18.54 | 22.87 | 25.43 | 28.96 | 15.43 | 19.76 | 26.98 | 34.13 | 37.99 |
| CCOC(=O)C1C(C(=O)c2cccs2)C1c1ccc(OC)cc1 (configuration not stated) | 50 (≈ 151 µM) | 50 (≈ 151 µM) | 50 (≈ 151 µM) | 50 (≈ 151 µM) | 100 (≈ 303 µM) | 100 (≈ 303 µM) |  |  |  |  |  |  |  |  |  |  |
| O=C(O)c1cn(C2CC2)c2cc(N3CCNCC3)c(F)cc2c1=O [CIPROFLOXACIN] |  | 50 (≈ 151 µM) | 25 (≈ 75.4 µM) |  |  |  |  |  |  |  |  |  |  |  |  |  |
| CCOC(=O)[C@@H]1CC(=O)c2sccc2[C@H]1c1ccc(OC)cc1 | 50 (≈ 151 µM) | 25 (≈ 75.7 µM) | 50 (≈ 151 µM) | 50 (≈ 151 µM) | 25 (≈ 75.7 µM) | 50 (≈ 151 µM) | 15.02 | 16.71 | 20.31 | 23.92 | 26.22 | 13.03 | 17.98 | 24.76 | 30.98 | 34.09 |
| CCOC(=O)C1C(C(=O)c2cccs2)C1c1ccc(OCC)cc1 (configuration not stated) | 12.5 (≈ 36.3 µM) | 25 (≈ 72.6 µM) | 25 (≈ 72.6 µM) | 12.5 (≈ 36.3 µM) | 12.5 (≈ 36.3 µM) | 25 (≈ 72.6 µM) |  |  |  |  |  |  |  |  |  |  |
| CCOC(=O)C1C(C(=O)c2cccs2)C1c1cc(OC)cc(OC)c1 (configuration not stated) | 50 (≈ 139 µM) | 75 (≈ 208 µM) | 75 (≈ 208 µM) | 50 (≈ 139 µM) | 50 (≈ 139 µM) | 75 (≈ 208 µM) |  |  |  |  |  |  |  |  |  |  |
| NYSTATIN |  |  |  | 25 | 50 | 50 |  |  |  |  |  |  |  |  |  |  |
| CCOC(=O)[C@@H]1CC(=O)c2sccc2[C@H]1c1ccc(OC)cc1OC | 50 (≈ 139 µM) | 50 (≈ 139 µM) | 75 (≈ 208 µM) | 50 (≈ 139 µM) | 100 (≈ 277 µM) | 75 (≈ 208 µM) | 9.76 | 11.76 | 14.98 | 18.64 | 20.76 | 10.05 | 12.76 | 19.87 | 23.87 | 26.82 |
| CCOC(=O)C1C(C(=O)c2cccs2)C1c1ccc(OC)c(OC)c1 (configuration not stated) | 25 (≈ 69.4 µM) | 50 (≈ 139 µM) | 25 (≈ 69.4 µM) | 25 (≈ 69.4 µM) | 25 (≈ 69.4 µM) | 50 (≈ 139 µM) |  |  |  |  |  |  |  |  |  |  |
| CCOC(=O)[C@@H]1CC(=O)c2sccc2[C@H]1c1ccc(OC)c(OC)c1 | 50 (≈ 139 µM) | 50 (≈ 139 µM) | 25 (≈ 69.4 µM) | 25 (≈ 69.4 µM) | 25 (≈ 69.4 µM) | 50 (≈ 139 µM) | 14.65 | 14.76 | 20.93 | 22.87 | 25.54 | 12.23 | 16.64 | 24.07 | 30.37 | 34.02 |
| CCOC(=O)[C@@H]1CC(=O)c2sccc2[C@H]1c1ccccc1OC | 25 (≈ 75.7 µM) | 50 (≈ 151 µM) | 50 (≈ 151 µM) | 25 (≈ 75.7 µM) | 25 (≈ 75.7 µM) | 50 (≈ 151 µM) | 10.76 | 13.54 | 17.76 | 19.65 | 21.65 | 11.87 | 15.98 | 22.76 | 29.77 | 31.56 |
| CCOC(=O)C1C(C(=O)c2cccs2)C1c1ccccc1OC (configuration not stated) | 50 (≈ 151 µM) | 100 (≈ 303 µM) | 75 (≈ 227 µM) | 75 (≈ 227 µM) | 75 (≈ 227 µM) | 25 (≈ 75.7 µM) |  |  |  |  |  |  |  |  |  |  |
| COc1ccc(O)c(C(C)(C)C)c1.COc1ccc(O)cc1C(C)(C)C [BUTYLATED HYDROXYANISOLE] |  |  |  |  |  |  |  |  |  |  |  | 13.87 | 17.95 | 25.58 | 32.03 | 36.87 |

Reference: ChEMBL document CHEMBL3826896, “Synthesis of lignan conjugates via cyclopropanation: Antimicrobial and antioxidant studies” (Bioorg Med Chem Lett, 2016)
